Source: PubChem
Shown are actives, neighbours in structure and some others; about 1.3% of the full set was active somewhere.
RBBP9 inhibitor: inhibitors of human serine hydrolase RBBP9. hit rate 0.2% among 220,000. inhibition, % at 7.94 µM. recombinant RBBP9, FP-Rh probe fluorescence polarization;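 active = inhibition above the campaign mean of all tested compounds plus 3 SD, cut at about 14% in these data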;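 also: plate controls were DMSO wells with RBBP9 for no effect and wells lacking RBBP9 protein for full effect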
Target sequence (O75884 whole entry, looked up): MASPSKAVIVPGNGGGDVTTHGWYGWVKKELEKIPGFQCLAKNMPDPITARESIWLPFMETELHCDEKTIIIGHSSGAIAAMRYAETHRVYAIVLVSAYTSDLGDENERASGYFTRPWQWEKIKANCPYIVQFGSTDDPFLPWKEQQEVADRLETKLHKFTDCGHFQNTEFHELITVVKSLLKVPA
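system = RBBP9 protein | input = RBBP9 at 2.5 µM in dispensed solution, before mixing | measured by = fluorescence polarization (mP), excitation 525 nm, emission 598 nm | incubation = enzyme-compound preincubation 30 min, then probe labeling 45 min, 25 °C | buffer or medium = Tris-NaCl-Pluronic buffer, pH 8.0 | compound = single dose 7.94 µM | also added = FP-Rh probe, 375 nM dispensing solution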
PME-1 primary: PME-1 (human) inhibition. inhibition, % at 5.9 µM. hit rate 0.53% among 320,000. AID 2130. recombinant PME-1, FP-Rh probe fluorescence polarization. Q9Y570;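 active = inhibition above the campaign mean of all compounds plus 3 SD, cut at about 26% in these data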;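 also: competitive labeling of PME-1 active site by serine hydrolase directed probe; 0% = PME-1 with DMSO and 100% = wells lacking PME-1 enzyme; inhibitors block probe labeling so polarization falls and inhibition rises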
Target sequence (Q9Y570 whole entry, looked up): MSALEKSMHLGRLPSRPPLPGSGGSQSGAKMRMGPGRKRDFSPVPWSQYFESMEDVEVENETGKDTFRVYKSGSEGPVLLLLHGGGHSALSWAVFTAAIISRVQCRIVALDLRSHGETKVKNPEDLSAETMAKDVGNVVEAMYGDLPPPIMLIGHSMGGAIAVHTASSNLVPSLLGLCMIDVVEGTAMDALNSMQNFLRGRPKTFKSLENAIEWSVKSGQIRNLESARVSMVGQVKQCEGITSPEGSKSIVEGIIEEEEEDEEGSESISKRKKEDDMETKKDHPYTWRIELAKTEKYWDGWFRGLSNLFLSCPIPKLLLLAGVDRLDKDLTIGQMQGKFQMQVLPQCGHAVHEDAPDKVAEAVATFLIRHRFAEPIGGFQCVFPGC
LYPLA2 counter: LYPLA2 (human) inhibition in PME1 counter-screen | O95372 | recombinant LYPLA2, FP-Rh probe fluorescence polarization | inhibition, % at 5.9 µM | hit rate 0.38% among 320,000 | AID 2177;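 active = inhibition above the screen-wide mean plus 3 SD, limit set per campaign, cut at about 26% in these data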;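 also: 0% = LYPLA2 with DMSO and 100% = wells lacking LYPLA2 enzyme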
LYPLA1 counter: counter-screen for PME1 inhibitors: inhibitors of human LYPLA1. O75608. recombinant LYPLA1, FP-Rh probe fluorescence polarization. inhibition, % at 5.9 µM. hit rate 0.16% among 320,000. AID 2174;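 active = inhibition above the mean of all tested compounds plus 3 SD, set per campaign, cut at about 14% in these data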;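 also: inhibitors block serine hydrolase probe labeling of LYPLA1 so polarization falls; 0% = enzyme with DMSO and 100% = wells lacking LYPLA1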
Fam108B inh: Fam108B inhibition, counter-screen for RBBP9 inhibitors | recombinant Fam108B, FP-Rh probe fluorescence polarization | inhibition, % at 9.51 µM | hit rate 0.33% among 300,000 | AID 1947;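 active = inhibition above the screen mean inhibition plus 3 SD, computed separately per campaign, cut at about 18% in these data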;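 also: inhibitors lower polarization as less probe binds the enzyme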
PAD4 inh: inhibitors of human PAD4; hit rate 0.41% among 330,000; Q9UM07; inhibition, % at 6.36 µM; recombinant PAD4, RCA probe fluorescence polarization;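 active = percent inhibition above a cutoff equal to the mean of all tested compounds plus 3 SD, cut at about 15% in these data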;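 also: 0% = PAD4 with RCA probe and DMSO and 100% = probe without PAD4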
* = called active by the depositor; nt = no result given.

SMILES | RBBP9 inhibitor | PME-1 primary | LYPLA2 counter | LYPLA1 counter | Fam108B inh | PAD4 inh
CCCn1c(SCC(=O)Nc2cccc(S(=O)(=O)N(C)C)c2)nc2ccccc2c1=O | -6 | 13 | 0 | -2 | -2 | -2
O=C(O)c1cc2cc(Oc3ccccc3)ccc2[nH]1 | nt | 2 | 0 | -2 | 3 | -2
N#C/C(=C\c1ccccc1)C(=O)OCC(=O)N1CCCC1 | -2 | -3 | 10 | 3 | -3 | -1
O=c1c2ccccc2nc(/C=C/c2cccnc2)n1CCc1ccccc1 | 3 | 0 | -2 | 0 | 1 | -1
Cc1ccc(S(=O)(=O)NCc2ccccc2)cc1C(=O)NCC(C)(C)N1CCOCC1 | nt | 1 | 2 | -2 | -2 | -6
Cc1c(NC(=O)c2ccc(S(=O)(=O)Nc3ccccc3F)cc2)c(=O)n(-c2ccccc2)n1C | nt | nt | nt | nt | nt | 1
COc1ccc(CCC(=O)OCC(=O)c2cccc(OC)c2)cc1 | -3 | -6 | -7 | -3 | -3 | -8
O=C(COC(=O)c1ccccc1Br)Nc1cc(S(=O)(=O)N2CCOCC2)ccc1N1CCCC1 | 3 | 54* | 6 | 4 | 4 | -2
Nc1nc2ccccc2n1/N=C/c1ccc2c(c1)OCO2 | -9 | 12 | -2 | -3 | 4 | -4
O=C(CNc1cccc2ccccc12)N/N=C/C=C/c1ccco1 | 0 | 74* | 9 | 5 | 2 | -6
CNC(=O)NC(=O)COC(=O)/C=C/c1cccc(Br)c1 | 2 | 5 | -2 | 0 | 3 | -4
Cc1ccc(Nc2cc(C)c3c(O)cccc3n2)cc1C | -2 | 31* | 8 | -7 | 4 | -5
COc1ccccc1NS(=O)(=O)c1ccc(N/N=C/c2ccccc2OCC(=O)O)c([N+](=O)[O-])c1 | 5 | 54* | 6 | 3 | 8 | 0
CCCn1c(SCC(=O)Nc2ccc(Cl)cn2)nnc1C1CC1 | nt | 4 | 12 | 5 | 1 | -4
Cc1cc(C)nc(/N=C(\N)Nc2ccc(OCc3ccccc3)cc2)n1 | -1 | -6 | 30* | 6 | 3 | -6
Nc1n[nH]c(C2CC2)c1N=Nc1ccc(Cl)c(Cl)c1 | -3 | 31* | -10 | -1 | 5 | 1
CC(C)N1CC=C2C(C#N)=C(N)C(C#N)(C#N)C(c3ccccc3)C2C1 (configuration not stated) | -2 | 1 | -1 | 1 | 3 | 6
Cc1oc(-c2ccc3ccccc3c2)nc1CN(C)C(C)c1ccncn1 (configuration not stated) | -2 | 29* | -9 | -2 | -3 | -1
Cc1[nH]c(N=Nc2ccccc2)nc1N=Nc1ccccc1 | -2 | 76* | -5 | -3 | 16 | 0
CNC(=O)N(O)C1N(/N=C/c2ccc(SC)cc2)C(=S)SC1(C)C (configuration not stated) | nt | -1 | 5 | -1 | -3 | 2
CCc1ccccc1NC(=S)N(CCc1ccncc1)C(C)C | -7 | -7 | 3 | 3 | -4 | -1
Cc1ccc(NC(=S)NC(=O)c2ccc(-c3ccc(Cl)cc3)o2)c(O)c1 | -6 | 30* | -18 | -14 | -7 | 4
O=C(Nc1ccc2nc(-c3ccco3)c(-c3ccco3)nc2c1)N1CCCCCC1 | 0 | 7 | -4 | -15 | 40* | -12
NC(=O)c1sc2nc(-c3ccccc3)c3c(c2c1N)CCCC3 | -10 | 33* | 1 | 0 | 5 | 2
O=C1Nc2ccccc2/C1=N\N=C\C1=C(N2CCOCC2)C(=C\c2ccccc2)/CC1 | 2 | 31* | 3 | -2 | 10 | 0
SMILES | RBBP9 inhibitor | PME-1 primary | LYPLA2 counter | LYPLA1 counter | Fam108B inh | PAD4 inh
COc1ccc(C(=O)NC(=S)Nc2ccc(CN3CCOCC3)cc2)cc1 | -10 | 0 | 10 | 4 | 0 | 2
CCN(Cc1ccncc1)Cc1ccc(Br)cc1 | nt | -5 | 0 | -2 | 0 | -4
Cc1cc(O)c(NC(=S)NC(=O)c2ccc(-c3ccc(Cl)cc3)o2)cc1C | -9 | 39* | -11 | -8 | 1 | -3
O=C(COc1ccc(F)cc1)N(Cc1ccco1)C1CCS(=O)(=O)C1 (configuration not stated) | nt | 10 | 8 | 8 | -2 | 0
COc1ccc(C(=O)Nc2nc(-c3cccs3)cs2)cc1 | -9 | -20 | -5 | -11 | -4 | -4
COc1cccc(Nc2nc(-c3cccs3)nc3ccccc23)c1 | -49 | -41 | -30 | -26 | -24 | -5
O=C1C2C3C=CC(CO)(O3)C2C(=O)N1c1ccccc1-c1ccccc1 (configuration not stated) | 33* | 2 | 7 | 3 | 2 | 0
O=[N+]([O-])c1ccc(Sc2nc3ccccc3o2)c([N+](=O)[O-])c1 | -1 | 4 | 10 | 2 | 12 | 49*
Cc1cc(NC(=O)CN2C(=O)NC3(CCCCCC3)C2=O)no1 | -2 | -8 | 13 | 4 | -7 | -2
COC/C=C/C1=CC2=CC(=O)C(C)(OC(=O)c3ccco3)C(=O)C2=CO1 (configuration not stated) | nt | -4 | -3 | 10 | 9 | 24*
COC(=O)N1C(=O)[C@](c2ccc(OC)cc2)(C(C)C)N1C(=O)OC | nt | 49* | 5 | 3 | 0 | -2
O=C(c1sc2ccccc2c1Cl)N1CCN(c2ncccn2)CC1 | -6 | 28* | 11 | 5 | 9 | 2
O=C(CN1CCC(c2nc3ccccc3s2)CC1)NCc1cccs1 | -11 | 40* | -3 | -1 | 0 | -8
COc1cc(N/N=C(\C)c2ccc(O)c(C)c2)nc(-c2ccccc2)n1 | -3 | 30* | -7 | -9 | 4 | -5
O=C(CN1C(=O)c2ccccc2C1=O)N1CCN=C1c1ccccc1 | -9 | -4 | 4 | 4 | 0 | -1
CCOC(=O)c1sc(NC(=O)Nc2cccc(Cl)c2)cc1C | -8 | 13 | -13 | -19 | 25* | -1
CCOC(=O)N1CCC(NC(=O)CC2C(=O)NCCN2Cc2ccccc2F)CC1 (configuration not stated) | nt | 7 | 1 | 5 | 1 | -1
CCC1(C)Cc2c(sc3nnn(CC(=O)Nc4ccccc4C)c(=O)c23)CO1 (configuration not stated) | 4 | 3 | 26 | 2 | -4 | 0
COC(=O)Nc1ccccc1C(=O)N1CCC(O)(c2ccc(Cl)cc2)CC1 | -7 | 17 | -10 | -2 | 1 | -1
Cc1ccc(C)n1-n1c(C)nc2scc(-c3ccccc3)c2c1=O | 0 | 0 | 1 | -1 | -1 | 0
COc1ccc(/C=N/NC(=O)c2cc3cc(OC)c(OC)cc3[nH]2)cc1 | nt | 27* | 4 | 7 | 5 | -1
CSc1cnc2c(=O)n(C)c(=O)[nH]c2n1 | -14 | 4 | -11 | -2 | -2 | -3
O=C1NC(=O)C(c2ccccc2[N+](=O)[O-])=C1Nc1ccc(O)c(Cl)c1 | nt | 6 | 2 | -2 | 16 | 46*
